Source: ChEMBL document CHEMBL5696442, “Discovery of type II inhibitors of TGFβ-activated kinase 1 (TAK1) and mitogen-activated protein kinase kinase kinase kinase 2 (MAP4K2)” (J Med Chem, 2015)

How the values were obtained:
[1] = molecular target: Mitogen-activated protein kinase 9 (Homo sapiens, UniProt P45984); test: Inhibition of JNK2 (unknown origin) Lys2 labeling site by KiNativ Profiling analysis
[2] = molecular target: Cyclin-dependent kinase 8 (Homo sapiens) (UniProt P49336); test: Inhibition of CDK8 Lys2 labeling site in human A-375 cells at 0.05 uM by KiNativ Profiling analysis relative to control; assay type: cell-based
[3] = molecular target: Serine/threonine-protein kinase WNK2 (Homo sapiens) (UniProt Q9Y3S1); test: Inhibition of Wnk2 Lys2 labeling site in human A-375 cells at 5 uM by KiNativ Profiling analysis relative to control; assay type: cell-based
[4] = molecular target: Mitogen-activated protein kinase 14 (Homo sapiens, UniProt Q16539); test: Inhibition of p38 alpha (unknown origin) by KiNativ Profiling analysis
[5] = molecular target: T1, Aurora kinase C (Homo sapiens) (UniProt Q9UQB9); test: Inhibition of AurC ATP Loop labeling site in human A-375 cells at 0.5 uM by KiNativ Profiling analysis relative to control; assay type: cell-based
T1 sequence (whole entry): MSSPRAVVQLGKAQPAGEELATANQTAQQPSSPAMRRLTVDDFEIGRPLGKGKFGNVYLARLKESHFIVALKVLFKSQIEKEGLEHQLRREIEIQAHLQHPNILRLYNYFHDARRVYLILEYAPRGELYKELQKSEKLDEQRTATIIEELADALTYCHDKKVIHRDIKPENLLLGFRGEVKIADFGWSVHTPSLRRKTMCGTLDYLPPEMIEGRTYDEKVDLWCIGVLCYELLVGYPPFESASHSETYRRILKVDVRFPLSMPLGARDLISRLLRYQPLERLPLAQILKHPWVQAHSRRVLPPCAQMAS
Procedure, shortened: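 Live A375 melanoma cells were treated with compound at 5 or 0.5 μM, then lysed. The lysates were labeled with a lysine-reactive ATP or ADP-biotin probe. Kinase protection from probe labeling was measured by KiNativ.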

[6] = molecular target: Epidermal growth factor receptor (Homo sapiens) (UniProt P00533); test: Inhibition of EGFR ACT labeling site harbouring LLGAEEKEYHAEGGKVPIK in human A-375 cells at 5 uM by KiNativ Profiling analysis relative to control; assay type: cell-based
Procedure, shortened: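 Live A375 melanoma cells were treated with compound at 0.5 or 5 μM, then lysed. Lysates were labeled with a lysine-reactive ATP or ADP-biotin probe. The read-out was protection of each kinase probe-labeling site from labeling, relative to control.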

[7] = Inhibition of p70S6K Lys2 labeling site in human A-375 cells at 0.05 uM by KiNativ Profiling analysis relative to control; settings: condition cancer
[8] = molecular target: RAF proto-oncogene serine/threonine-protein kinase (Homo sapiens, UniProt P04049); test: Inhibition of RAF1 Lys2 labeling site in human A-375 cells at 0.5 uM by KiNativ Profiling analysis relative to control; assay type: cell-based
[9] = molecular target: T2, Mitogen-activated protein kinase 12 (Homo sapiens) (UniProt P53778); test: Inhibition of p38 gamma Lys2 labeling site in human A-375 cells at 0.5 uM by KiNativ Profiling analysis relative to control; assay type: cell-based
T2 sequence (whole entry): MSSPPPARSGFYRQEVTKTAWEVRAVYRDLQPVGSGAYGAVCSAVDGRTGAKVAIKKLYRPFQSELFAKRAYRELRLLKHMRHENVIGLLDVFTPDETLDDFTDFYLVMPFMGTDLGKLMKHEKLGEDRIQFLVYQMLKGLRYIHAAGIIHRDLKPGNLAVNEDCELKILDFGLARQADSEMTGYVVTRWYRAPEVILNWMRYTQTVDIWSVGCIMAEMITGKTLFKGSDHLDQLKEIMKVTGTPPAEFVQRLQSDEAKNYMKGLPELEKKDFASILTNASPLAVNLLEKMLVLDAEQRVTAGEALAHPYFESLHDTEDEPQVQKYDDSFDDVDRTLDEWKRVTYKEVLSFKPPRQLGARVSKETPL

[10] = molecular target: Serine/threonine-protein kinase 25 (Homo sapiens) (UniProt O00506); test: Inhibition of YSK1 ACT labeling site in human A-375 cells at 5 uM by KiNativ Profiling analysis relative to control; assay type: cell-based
[11] = molecular target: Serine/threonine-protein kinase PLK1 (Homo sapiens) (UniProt P53350); test: Inhibition of PLK1 Lys1 labeling site in human A-375 cells at 0.5 uM by KiNativ Profiling analysis relative to control; assay type: cell-based
[12] = molecular target: 3-phosphoinositide-dependent protein kinase 1 (Homo sapiens) (UniProt O15530); test: Inhibition of PDK1 Protein Kinase Domain in human A-375 cells at 0.5 uM by KiNativ Profiling analysis relative to control
[13] = molecular target: Casein kinase I isoform delta (Homo sapiens) (UniProt P48730); test: Inhibition of CK1delta Lys2 labeling site in human A-375 cells at 0.05 uM by KiNativ Profiling analysis relative to control; assay type: cell-based
[14] = molecular target: T3, Mitogen-activated protein kinase kinase kinase 7 (Homo sapiens) (UniProt O43318); test: Inhibition of TAK1 Lys2 labeling site in human Huh-7 cell lysate at 1 uM by KiNativ Profiling analysis relative to control; assay type: subcellular
T3 sequence (whole entry): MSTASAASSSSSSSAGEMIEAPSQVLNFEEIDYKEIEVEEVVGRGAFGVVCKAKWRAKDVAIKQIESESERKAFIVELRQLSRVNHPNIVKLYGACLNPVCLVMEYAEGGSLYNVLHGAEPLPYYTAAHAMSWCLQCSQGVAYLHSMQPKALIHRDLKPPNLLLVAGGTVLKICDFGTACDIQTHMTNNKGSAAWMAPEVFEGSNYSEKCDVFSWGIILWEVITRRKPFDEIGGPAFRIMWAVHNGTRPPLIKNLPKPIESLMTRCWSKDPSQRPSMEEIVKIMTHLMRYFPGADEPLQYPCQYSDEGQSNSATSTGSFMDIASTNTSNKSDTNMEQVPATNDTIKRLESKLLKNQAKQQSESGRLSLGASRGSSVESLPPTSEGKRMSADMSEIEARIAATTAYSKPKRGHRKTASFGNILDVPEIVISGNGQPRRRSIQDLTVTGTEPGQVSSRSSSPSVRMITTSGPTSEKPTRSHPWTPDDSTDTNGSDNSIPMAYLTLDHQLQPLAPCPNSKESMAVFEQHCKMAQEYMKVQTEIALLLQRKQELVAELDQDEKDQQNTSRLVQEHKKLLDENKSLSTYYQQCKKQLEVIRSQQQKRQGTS

[15] = molecular target: Misshapen-like kinase 1 (Homo sapiens) (UniProt Q8N4C8); test: Inhibition of ZC3 Lys2 labeling site in human Huh-7 cell lysate at 1 uM by KiNativ Profiling analysis relative to control; assay type: subcellular
Chain of Misshapen-like kinase 1 (Homo sapiens) (Q8N4C8 whole entry, looked up): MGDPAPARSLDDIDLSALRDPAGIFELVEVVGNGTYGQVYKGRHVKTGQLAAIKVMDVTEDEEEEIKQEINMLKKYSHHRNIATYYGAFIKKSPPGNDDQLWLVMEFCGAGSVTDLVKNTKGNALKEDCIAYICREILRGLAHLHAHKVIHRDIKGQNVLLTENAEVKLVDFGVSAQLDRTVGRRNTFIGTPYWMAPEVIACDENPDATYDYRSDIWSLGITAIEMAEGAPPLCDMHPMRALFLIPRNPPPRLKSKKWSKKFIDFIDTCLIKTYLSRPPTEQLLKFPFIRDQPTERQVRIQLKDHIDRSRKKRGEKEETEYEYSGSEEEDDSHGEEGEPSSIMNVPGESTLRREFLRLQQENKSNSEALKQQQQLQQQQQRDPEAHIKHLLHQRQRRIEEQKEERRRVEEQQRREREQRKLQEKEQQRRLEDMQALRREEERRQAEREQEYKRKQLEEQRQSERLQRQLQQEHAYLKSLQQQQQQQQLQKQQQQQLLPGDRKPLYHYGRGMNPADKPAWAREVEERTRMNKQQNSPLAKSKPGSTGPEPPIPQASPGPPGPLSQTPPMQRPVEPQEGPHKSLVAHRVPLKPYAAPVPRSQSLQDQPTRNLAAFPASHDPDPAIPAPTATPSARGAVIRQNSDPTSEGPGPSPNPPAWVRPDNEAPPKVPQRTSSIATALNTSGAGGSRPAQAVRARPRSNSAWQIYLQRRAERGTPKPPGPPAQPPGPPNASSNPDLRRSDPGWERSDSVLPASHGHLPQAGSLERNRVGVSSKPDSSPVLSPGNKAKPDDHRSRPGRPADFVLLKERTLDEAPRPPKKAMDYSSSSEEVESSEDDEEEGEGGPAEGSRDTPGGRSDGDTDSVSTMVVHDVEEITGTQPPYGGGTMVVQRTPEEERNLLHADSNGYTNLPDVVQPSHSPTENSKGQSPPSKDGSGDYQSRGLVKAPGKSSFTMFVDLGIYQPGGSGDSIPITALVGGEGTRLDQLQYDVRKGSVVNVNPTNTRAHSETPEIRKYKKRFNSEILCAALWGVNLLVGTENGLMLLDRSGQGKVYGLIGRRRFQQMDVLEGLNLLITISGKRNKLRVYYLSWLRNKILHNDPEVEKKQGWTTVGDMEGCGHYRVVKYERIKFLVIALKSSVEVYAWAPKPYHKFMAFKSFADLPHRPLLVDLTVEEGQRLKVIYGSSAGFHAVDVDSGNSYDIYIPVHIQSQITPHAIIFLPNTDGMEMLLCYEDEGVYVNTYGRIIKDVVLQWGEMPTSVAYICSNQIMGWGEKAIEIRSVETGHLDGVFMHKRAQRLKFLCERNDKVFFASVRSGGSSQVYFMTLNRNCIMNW

Chain of 3-phosphoinositide-dependent protein kinase 1 (Homo sapiens) (O15530 whole entry, looked up, the tested form may be a part, canonical isoform): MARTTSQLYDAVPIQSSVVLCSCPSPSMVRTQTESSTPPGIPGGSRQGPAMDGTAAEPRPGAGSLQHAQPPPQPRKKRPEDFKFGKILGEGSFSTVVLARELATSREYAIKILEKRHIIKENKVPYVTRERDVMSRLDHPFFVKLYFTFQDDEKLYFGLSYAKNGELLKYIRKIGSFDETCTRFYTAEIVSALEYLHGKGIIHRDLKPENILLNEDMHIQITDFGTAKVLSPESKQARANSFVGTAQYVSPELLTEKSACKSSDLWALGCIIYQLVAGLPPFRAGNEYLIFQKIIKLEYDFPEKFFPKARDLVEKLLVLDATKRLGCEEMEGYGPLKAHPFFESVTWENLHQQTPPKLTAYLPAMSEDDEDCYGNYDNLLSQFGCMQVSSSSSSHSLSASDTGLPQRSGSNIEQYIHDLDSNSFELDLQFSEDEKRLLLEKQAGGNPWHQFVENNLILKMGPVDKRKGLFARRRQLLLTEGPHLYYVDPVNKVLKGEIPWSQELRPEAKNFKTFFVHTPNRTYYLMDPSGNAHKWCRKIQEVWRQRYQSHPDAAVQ
Chain of Serine/threonine-protein kinase PLK1 (Homo sapiens) (P53350 whole entry, the tested form may be a part): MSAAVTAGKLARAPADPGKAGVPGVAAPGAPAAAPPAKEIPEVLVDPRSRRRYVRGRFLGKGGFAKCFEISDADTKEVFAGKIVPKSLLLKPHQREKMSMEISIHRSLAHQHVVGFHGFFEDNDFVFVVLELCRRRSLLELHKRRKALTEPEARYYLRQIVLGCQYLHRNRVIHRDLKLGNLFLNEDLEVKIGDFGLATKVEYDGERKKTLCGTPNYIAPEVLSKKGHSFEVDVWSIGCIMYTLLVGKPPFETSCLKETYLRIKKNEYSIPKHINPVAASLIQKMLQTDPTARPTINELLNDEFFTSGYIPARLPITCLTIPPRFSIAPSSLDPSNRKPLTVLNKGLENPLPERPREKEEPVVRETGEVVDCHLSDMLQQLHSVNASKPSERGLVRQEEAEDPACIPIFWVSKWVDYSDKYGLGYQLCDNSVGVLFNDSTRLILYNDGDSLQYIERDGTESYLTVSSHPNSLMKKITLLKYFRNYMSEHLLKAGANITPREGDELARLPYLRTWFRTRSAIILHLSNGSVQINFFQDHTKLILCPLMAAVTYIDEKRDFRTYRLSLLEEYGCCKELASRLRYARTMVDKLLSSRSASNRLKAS
Chain of Mitogen-activated protein kinase 14 (Q16539 whole entry): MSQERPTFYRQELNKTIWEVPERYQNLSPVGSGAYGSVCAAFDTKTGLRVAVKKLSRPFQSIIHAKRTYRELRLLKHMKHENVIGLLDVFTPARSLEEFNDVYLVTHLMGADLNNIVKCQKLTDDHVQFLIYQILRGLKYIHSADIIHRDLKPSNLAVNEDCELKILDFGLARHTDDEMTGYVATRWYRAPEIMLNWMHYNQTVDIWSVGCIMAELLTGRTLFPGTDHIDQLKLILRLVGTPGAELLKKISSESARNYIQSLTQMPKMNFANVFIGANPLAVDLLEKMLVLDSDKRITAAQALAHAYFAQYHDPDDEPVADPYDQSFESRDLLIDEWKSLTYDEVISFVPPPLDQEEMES
Chain of Serine/threonine-protein kinase 25 (Homo sapiens) (O00506 whole entry, looked up): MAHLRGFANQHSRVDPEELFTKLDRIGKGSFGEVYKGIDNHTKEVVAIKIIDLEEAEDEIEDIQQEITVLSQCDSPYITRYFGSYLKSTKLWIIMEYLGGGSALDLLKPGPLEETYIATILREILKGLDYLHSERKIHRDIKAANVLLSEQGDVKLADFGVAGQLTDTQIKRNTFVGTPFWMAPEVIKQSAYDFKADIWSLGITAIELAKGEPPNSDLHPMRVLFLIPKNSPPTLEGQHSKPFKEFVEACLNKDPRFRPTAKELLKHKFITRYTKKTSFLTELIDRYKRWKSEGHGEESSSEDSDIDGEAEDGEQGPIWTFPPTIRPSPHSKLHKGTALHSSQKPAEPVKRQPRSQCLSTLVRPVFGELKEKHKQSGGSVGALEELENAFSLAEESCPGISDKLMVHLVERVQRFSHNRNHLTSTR
Chain of RAF proto-oncogene serine/threonine-protein kinase (P04049 whole entry): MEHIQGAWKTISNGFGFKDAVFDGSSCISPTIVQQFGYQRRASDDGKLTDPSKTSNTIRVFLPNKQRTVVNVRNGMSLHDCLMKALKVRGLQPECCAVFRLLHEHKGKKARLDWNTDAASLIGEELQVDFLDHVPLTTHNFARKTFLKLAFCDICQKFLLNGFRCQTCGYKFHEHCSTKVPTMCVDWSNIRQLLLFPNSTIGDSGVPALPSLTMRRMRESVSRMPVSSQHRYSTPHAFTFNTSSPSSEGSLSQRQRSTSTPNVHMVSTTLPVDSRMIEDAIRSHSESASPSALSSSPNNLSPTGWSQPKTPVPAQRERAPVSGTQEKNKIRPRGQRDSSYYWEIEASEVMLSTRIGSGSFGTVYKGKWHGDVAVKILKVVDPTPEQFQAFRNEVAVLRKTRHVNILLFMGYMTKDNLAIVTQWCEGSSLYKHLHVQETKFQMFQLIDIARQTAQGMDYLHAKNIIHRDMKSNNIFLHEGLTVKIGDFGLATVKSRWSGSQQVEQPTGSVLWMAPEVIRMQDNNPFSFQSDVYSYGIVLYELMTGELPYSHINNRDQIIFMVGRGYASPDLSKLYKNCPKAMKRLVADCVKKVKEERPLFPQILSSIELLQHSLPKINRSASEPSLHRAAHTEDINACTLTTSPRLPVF
Chain of Casein kinase I isoform delta (Homo sapiens) (P48730 whole entry, looked up, canonical isoform): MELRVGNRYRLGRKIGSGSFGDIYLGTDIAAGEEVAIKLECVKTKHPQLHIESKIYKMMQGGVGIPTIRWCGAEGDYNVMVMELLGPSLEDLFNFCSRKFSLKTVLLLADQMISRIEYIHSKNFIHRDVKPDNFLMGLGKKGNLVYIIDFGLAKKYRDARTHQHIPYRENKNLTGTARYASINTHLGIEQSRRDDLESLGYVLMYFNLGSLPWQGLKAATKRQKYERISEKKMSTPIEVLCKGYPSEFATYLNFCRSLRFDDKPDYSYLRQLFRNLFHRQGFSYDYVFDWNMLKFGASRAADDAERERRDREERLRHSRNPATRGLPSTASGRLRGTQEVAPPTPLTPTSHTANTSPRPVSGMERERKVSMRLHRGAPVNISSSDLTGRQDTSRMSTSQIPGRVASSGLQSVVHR
Chain of Mitogen-activated protein kinase 9 (P45984 whole entry): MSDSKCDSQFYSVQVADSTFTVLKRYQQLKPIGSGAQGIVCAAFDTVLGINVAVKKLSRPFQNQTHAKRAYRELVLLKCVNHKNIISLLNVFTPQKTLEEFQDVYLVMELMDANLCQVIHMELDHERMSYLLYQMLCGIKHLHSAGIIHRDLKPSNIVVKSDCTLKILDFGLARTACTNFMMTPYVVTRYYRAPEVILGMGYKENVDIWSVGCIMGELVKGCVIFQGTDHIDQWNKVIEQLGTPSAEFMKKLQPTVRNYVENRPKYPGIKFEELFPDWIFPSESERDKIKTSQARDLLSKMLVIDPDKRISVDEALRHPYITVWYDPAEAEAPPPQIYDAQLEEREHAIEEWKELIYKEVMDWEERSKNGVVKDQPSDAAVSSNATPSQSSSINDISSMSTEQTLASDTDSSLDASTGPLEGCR

Row | Compound | IC50 [1] | inhibition [2] | inhibition [3] | IC50 [4] | inhibition [5] | inhibition [6] | inhibition at 0.05 µM [7] | inhibition [8] | inhibition [9] | inhibition [10] | inhibition [11] | inhibition [12] | inhibition [13] | inhibition [14] | inhibition [15]
1 | CCN1CCN(Cc2ccc(NC(=O)c3ccc(C)c(Oc4ccnc5[nH]ccc45)c3)cc2C(F)(F)F)CC1 | > 10000 nM | 32.1% | -5.5% | 102 nM | 31.2% | 0.7% | -7.2% | 79.2% | 86.2% | 35.1% | -3.8% | 15.4% | -0.7% | – | –
2 | CNc1cc(Oc2cc(C(=O)Nc3cc(-n4cnc(C)c4)cc(C(F)(F)F)c3)ccc2C)ncn1 | – | – | – | – | – | – | – | – | – | – | – | – | – | 29.3% | 24.1%
3 | CNc1cc(Oc2cc(C(=O)Nc3cc(N4CCN(C)CC4)cc(C(F)(F)F)c3)ccc2C)ncn1 | – | – | – | – | – | – | – | – | – | – | – | – | – | 7% | 2.7%
4 | CCN1CCN(Cc2ccc(NC(=O)c3ccc(C)c(/C=C/c4cnc5[nH]ccc5c4OC)c3)cc2C(F)(F)F)CC1 | > 10000 nM | -9.4% | 14.3% | 238 nM | 30.2% | -7.4% | -27% | 82.6% | 25.2% | 13.7% | -5.2% | 4.4% | -9.6% | – | –
